Blank lines part the entries; values can stand above or below the molecule they belong to.
Key:
Type in all cases: functional
[1] = biological target: T1, Nitric oxide synthase, inducible (Mus musculus) (UniProt P29477); assay: (§1) Compound was evaluated for the kinetic constants for Nitric Oxide formation from oxidation by NOS II
T1 sequence (whole entry): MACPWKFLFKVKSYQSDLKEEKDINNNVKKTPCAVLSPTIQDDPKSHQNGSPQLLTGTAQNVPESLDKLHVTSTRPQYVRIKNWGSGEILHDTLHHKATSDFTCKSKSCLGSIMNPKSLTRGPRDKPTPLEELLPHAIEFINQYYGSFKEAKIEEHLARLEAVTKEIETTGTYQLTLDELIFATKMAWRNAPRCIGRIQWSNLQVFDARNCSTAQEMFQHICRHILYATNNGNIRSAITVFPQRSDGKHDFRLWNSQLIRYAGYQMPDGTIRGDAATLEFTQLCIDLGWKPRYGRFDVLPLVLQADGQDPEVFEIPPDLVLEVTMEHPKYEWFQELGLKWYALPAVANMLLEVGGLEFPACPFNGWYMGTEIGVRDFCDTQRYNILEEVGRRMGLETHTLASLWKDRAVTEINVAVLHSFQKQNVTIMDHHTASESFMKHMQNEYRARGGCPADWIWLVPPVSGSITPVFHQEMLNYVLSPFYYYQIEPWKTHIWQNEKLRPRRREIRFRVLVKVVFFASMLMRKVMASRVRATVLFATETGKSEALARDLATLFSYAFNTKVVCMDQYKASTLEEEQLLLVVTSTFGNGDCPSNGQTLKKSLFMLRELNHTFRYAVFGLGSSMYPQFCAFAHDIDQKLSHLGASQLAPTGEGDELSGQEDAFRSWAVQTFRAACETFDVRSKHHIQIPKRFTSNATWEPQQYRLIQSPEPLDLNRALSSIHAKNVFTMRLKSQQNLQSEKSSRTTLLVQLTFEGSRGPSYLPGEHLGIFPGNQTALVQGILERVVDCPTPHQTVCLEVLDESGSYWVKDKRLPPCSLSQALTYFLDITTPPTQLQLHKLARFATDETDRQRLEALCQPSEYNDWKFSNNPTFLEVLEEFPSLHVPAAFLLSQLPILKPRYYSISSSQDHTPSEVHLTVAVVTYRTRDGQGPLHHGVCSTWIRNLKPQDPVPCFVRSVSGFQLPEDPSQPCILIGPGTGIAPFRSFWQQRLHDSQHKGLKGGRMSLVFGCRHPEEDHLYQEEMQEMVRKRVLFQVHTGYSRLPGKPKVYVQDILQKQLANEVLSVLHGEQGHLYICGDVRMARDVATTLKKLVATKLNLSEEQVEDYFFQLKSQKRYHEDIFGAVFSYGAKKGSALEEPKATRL
Outline: (§2)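 Recombinant purified NOS II was run in the hemoglobin assay at 37 °C in 50 mM HEPES pH 7.4 with NADPH, BH4, SOD, catalase and DTT, over varying substrate concentrations. Initial NO-formation rates gave saturation kinetics. Km (μM) and kcat (min⁻¹) were derived from Lineweaver-Burk plots, and kcat/Km is expressed in μM⁻¹ min⁻¹.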

[2] = biological target: T1, Nitric oxide synthase, inducible (Mus musculus); assay: Formation of Nitric Oxide by Nitric Oxide synthase II(% relative to NOHA)
Outline: (§3)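 Purified recombinant NOS (5–50 nM) at 37 °C in 50 mM HEPES pH 7.4 with 1 mM test compound, 1 mM NADPH, 100 μM BH4, 100 U/mL SOD, 100 U/mL catalase, 12–15 μM oxyhemoglobin and 5 mM DTT. NOS I and NOS III runs also contained 1 mM CaCl2 and 10 μg/mL calmodulin. NO was read spectrophotometrically as oxyhemoglobin-to-methemoglobin conversion. Initial rates are given as % of the NOHA rate.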

[3] = biological target: Nitric oxide synthase 1 (Homo sapiens) (UniProt P29475); assay: Formation of Nitric Oxide by Nitric Oxide synthase I(% relative to NOHA); outline: as §3
Chain of Nitric oxide synthase 1 (Homo sapiens) (P29475 whole entry): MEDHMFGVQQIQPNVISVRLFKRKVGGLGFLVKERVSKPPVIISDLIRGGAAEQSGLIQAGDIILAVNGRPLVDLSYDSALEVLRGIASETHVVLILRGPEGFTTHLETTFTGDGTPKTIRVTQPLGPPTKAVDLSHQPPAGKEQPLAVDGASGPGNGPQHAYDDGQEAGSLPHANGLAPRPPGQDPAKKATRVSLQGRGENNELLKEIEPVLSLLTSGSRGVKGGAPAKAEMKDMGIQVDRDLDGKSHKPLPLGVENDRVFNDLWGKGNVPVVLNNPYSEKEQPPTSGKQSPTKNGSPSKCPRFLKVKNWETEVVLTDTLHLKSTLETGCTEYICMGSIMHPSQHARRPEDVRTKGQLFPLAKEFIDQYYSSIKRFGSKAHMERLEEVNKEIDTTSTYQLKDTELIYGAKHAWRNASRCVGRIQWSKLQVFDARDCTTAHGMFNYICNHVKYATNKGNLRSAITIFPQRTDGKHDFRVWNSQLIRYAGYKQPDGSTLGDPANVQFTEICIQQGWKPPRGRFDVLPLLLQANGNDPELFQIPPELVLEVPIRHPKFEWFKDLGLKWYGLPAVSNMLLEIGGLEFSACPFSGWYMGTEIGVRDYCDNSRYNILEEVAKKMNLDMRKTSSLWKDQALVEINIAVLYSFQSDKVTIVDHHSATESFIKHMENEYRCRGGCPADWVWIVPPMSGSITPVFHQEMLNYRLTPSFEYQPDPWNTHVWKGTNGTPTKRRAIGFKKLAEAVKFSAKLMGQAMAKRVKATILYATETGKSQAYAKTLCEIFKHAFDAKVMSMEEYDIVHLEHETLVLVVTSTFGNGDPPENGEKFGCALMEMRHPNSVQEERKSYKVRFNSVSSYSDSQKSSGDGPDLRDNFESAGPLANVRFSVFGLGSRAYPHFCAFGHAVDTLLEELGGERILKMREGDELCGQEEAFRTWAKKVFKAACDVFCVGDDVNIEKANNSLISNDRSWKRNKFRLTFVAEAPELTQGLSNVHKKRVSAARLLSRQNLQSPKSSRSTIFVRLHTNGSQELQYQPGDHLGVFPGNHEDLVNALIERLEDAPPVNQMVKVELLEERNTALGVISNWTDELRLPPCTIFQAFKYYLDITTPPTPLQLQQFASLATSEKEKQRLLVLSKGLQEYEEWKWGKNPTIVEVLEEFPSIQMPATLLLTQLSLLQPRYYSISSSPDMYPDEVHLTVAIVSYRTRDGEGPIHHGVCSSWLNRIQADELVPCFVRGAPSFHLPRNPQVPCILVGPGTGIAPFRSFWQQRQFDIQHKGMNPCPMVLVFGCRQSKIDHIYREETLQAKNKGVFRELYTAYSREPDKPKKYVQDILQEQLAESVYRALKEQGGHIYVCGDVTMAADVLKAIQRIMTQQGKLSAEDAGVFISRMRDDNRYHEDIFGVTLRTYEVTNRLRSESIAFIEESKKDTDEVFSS

[4] = Ratio between Km (uM) and Kcat (1/min) was determined; outline: as §2
[5] = biological target: T2, Nitric oxide synthase 3 (Homo sapiens) (UniProt P29474); assay: Formation of Nitric Oxide by Nitric Oxide synthase III(% relative to NOHA); outline: as §3
T2 sequence (whole entry): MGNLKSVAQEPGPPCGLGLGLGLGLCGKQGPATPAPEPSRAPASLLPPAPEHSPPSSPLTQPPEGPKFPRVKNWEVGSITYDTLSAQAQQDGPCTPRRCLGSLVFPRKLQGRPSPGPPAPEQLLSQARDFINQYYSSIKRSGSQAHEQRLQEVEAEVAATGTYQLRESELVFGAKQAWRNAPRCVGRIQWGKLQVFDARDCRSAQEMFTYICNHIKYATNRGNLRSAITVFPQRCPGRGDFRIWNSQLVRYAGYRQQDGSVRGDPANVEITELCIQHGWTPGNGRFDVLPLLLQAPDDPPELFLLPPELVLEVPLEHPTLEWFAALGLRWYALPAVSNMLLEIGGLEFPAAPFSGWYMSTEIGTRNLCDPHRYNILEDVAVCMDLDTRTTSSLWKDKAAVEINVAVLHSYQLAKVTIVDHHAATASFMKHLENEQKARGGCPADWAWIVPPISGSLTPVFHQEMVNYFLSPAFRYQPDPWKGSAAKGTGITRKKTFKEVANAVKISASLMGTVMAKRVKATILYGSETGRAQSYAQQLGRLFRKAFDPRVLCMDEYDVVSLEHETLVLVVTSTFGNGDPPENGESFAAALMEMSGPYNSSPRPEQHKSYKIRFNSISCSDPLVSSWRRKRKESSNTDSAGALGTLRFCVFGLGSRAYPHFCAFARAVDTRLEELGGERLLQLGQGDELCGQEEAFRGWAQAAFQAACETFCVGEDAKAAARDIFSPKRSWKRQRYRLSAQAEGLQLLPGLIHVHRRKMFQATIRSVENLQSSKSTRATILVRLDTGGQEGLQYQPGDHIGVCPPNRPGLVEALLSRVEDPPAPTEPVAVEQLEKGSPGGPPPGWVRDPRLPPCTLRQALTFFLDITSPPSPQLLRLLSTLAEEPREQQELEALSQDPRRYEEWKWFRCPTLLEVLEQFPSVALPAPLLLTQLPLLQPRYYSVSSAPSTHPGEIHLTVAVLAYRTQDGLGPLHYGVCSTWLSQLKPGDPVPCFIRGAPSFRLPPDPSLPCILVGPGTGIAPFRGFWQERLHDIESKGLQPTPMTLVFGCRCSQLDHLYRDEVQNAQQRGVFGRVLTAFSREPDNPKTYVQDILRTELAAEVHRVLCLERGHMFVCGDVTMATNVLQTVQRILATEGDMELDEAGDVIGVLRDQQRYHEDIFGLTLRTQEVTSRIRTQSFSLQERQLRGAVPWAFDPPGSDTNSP

[6] = substrate: CCCCC/N=C(/N)NO; assay: as §1; outline: as §2
[7] = substrate: CCCCN/C(N)=N/O; assay: as §1; outline: as §2
[8] = substrate: N/C(=N/CCCC(N)C(=O)O)NO; assay: as §1; outline: as §2
[9] = substrate: N/C(=N/CCCCC(N)C(=O)O)NO; assay: as §1; outline: as §2
[10] = substrate: N=C(NO)Nc1ccc(Cl)cc1; assay: as §1; outline: as §2

Molecule: N/C(=N/CC(N)C(=O)O)NO (stereo unspecified)
Initial rates [2]: < 0.5
Initial rates [3]: < 0.5
Initial rates [5]: < 0.5

Molecule: NCCCN/C(N)=N/O
Initial rates [2]: < 0.5
Initial rates [3]: < 0.5
Initial rates [5]: < 0.5

Molecule: CCC/N=C(/N)NO
Initial rates [2]: 15
Initial rates [3]: 36
Initial rates [5]: 41

Molecule: CCCCN/C(N)=N/O
k cat [1]: 320 min⁻¹
Initial rates [2]: 68
Initial rates [3]: 65
k cat/Km [4]: 5.8 µM⁻¹ min⁻¹
Initial rates [5]: 41

Molecule: N=C(NO)Nc1ccc(Cl)cc1
k cat [1]: 100 min⁻¹
k cat/Km [4]: 0.2 µM⁻¹ min⁻¹

B1: Nitric oxide synthase, inducible (Mus musculus), P29477 (protein)
chain: T1 sequence (whole entry)
Km [6]: 310 µM
Km [7]: 55 µM
Km [8]: 40 µM
Km [9]: 146 µM
Km [10]: 500 µM

The remaining lines, values ahead:

k cat [1]: 410 min⁻¹
Initial rates [2]: 55
Initial rates [3]: 82
k cat/Km [4]: 2.8 µM⁻¹ min⁻¹
Initial rates [5]: 70
Molecule: N/C(=N/CCCCC(N)C(=O)O)NO (stereo unspecified)

k cat [1]: 480 min⁻¹
Initial rates [2]: 100
Initial rates [3]: 100
k cat/Km [4]: 12 µM⁻¹ min⁻¹
Initial rates [5]: 100
Molecule: N/C(=N/CCCC(N)C(=O)O)NO (stereo unspecified)

Initial rates [2]: < 0.5
Initial rates [3]: < 0.5
Initial rates [5]: < 0.5
Molecule: NC(=NCCC(N)C(=O)O)NO (stereo unspecified)

Initial rates [2]: 8
Initial rates [3]: 2
Initial rates [5]: < 0.5
Molecule: NCCCC/N=C(/N)NO

k cat [1]: 280 min⁻¹
Initial rates [2]: 25
Initial rates [3]: 34
k cat/Km [4]: 0.9 µM⁻¹ min⁻¹
Initial rates [5]: < 0.5
Molecule: CCCCC/N=C(/N)NO

Initial rates [2]: < 0.5
Initial rates [3]: < 0.5
Initial rates [5]: < 0.5
Molecule: NC(=NCCCC(=O)O)NO

Initial rates [2]: 1
Initial rates [3]: 2
Initial rates [5]: < 0.5
Molecule: CCCCCC/N=C(/N)NO

Initial rates [2]: 1
Initial rates [3]: < 0.5
Initial rates [5]: 2
Molecule: N/C(=N/CCCCC(=O)O)NO

Reference: ChEMBL document CHEMBL1134763, “Oxidation of N(omega)-hydroxyarginine analogues by NO-synthase: the simple, non amino acid N-butyl N'-hydroxyguanidine is almost as efficient an NO precursor as N(omega)-hydroxyarginine” (J Med Chem, 2001)
